Starred links: 1 amine or outer side, 2 acyl side, 3 side chain; linkers in the order of their positions; H or OH if unused. Positions of bridges follow the written chain, without caps; N, C: chain ends. Non-standard residues stand in square brackets, D forms with d. Residues, ends and D or L forms follow the SMILES beside them. *: point of attachment. X2 = O=C(CN([C@@H](CS[*:3])C(=O)[*:2])[*:1])c1ccccc1; X1 = O=C([C@@H](N[*:1])[C@H](S[*:3])c1ccccc1)[*:2]; NMeR = CN[C@@H](CCCNC(=N)N)C(=O)O; Pen = CC(C)(S)[C@H](N)C(=O)O; Pentanoyl = CCCCC(=O)*; Bz = O=C(c1ccccc1)*; X3 = CC(S)C(=O)*

This passage reports IC50 and Ki results from ChEMBL document CHEMBL1127669, “Conformationally constrained peptides and semipeptides derived from RGD as potent inhibitors of the platelet fibrinogen receptor and platelet aggregation” (J Med Chem, 1994).

The species named for assay [1] is Canis familiaris. The assay can be described thus: Inhibition of platelet aggregation in canine platelet rich plasma induced by ADP. The class given is functional, Canis lupus familiaris. In a few lines:
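Citrated canine PRP aggregation read optically by light transmittance. Peptide stock was 12 mM in 0.2 M acetic acid. Final 200 µM peptide and 10 µM ADP, pH 7.7, after 5-min preincubation with peptide.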

For assay [2], the target named is T1, Integrin alpha-IIb/beta-3 (Homo sapiens, UniProt P05106+P08514). Kind of assay: Tested for inhibition of fibrinogen binding to purified GPIIb/IIIa isolated from human platelets and reconstituted in liposomes. In a few lines: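 Displacement of [¹²⁵I]fibrinogen from purified human platelet GPIIb/IIIa incorporated into phospholipid vesicles. Values without statistical limits come from a single determination.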

The target in assay [3] is T1, Integrin alpha-IIb/beta-3. Kind of assay: Inhibition of [3H]-SKF- 107260 binding to purified GPIIb/IIIa from human platelets reconstituted in liposomes. In a few lines:
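Competition binding on filter wells precoated with 10 µg/mL polylysine. Reaction started with 0.5 µg lectin-purified receptor, incubated 1 h at room temperature, filtered, washed in ice-cold buffer, scintillation counted. IC50 from nonlinear least-squares fit; Ki by Cheng–Prusoff. Mean of quadruplicates, single experiment.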

T1 sequence (P05106 27-788 limits assumed): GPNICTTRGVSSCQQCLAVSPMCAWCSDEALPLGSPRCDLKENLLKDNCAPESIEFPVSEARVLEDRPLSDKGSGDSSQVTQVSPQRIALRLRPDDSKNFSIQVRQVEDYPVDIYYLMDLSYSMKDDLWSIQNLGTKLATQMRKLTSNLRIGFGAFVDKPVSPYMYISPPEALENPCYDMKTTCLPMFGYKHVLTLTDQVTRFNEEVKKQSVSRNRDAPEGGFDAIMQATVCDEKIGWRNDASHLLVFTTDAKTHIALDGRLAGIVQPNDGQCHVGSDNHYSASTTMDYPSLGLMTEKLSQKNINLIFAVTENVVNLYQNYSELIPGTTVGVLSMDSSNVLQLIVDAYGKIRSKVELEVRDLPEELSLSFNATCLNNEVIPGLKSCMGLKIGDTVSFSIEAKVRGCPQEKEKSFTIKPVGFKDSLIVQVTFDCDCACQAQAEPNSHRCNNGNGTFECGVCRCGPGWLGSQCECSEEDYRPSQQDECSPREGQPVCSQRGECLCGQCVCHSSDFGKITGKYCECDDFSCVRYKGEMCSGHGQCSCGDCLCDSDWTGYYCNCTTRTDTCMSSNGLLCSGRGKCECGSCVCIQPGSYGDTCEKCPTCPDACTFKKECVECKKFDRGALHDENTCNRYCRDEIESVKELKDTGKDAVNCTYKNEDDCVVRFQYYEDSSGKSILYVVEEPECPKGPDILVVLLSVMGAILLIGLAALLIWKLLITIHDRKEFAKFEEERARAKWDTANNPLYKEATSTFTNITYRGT
T1 sequence (P08514 32-887 limits assumed): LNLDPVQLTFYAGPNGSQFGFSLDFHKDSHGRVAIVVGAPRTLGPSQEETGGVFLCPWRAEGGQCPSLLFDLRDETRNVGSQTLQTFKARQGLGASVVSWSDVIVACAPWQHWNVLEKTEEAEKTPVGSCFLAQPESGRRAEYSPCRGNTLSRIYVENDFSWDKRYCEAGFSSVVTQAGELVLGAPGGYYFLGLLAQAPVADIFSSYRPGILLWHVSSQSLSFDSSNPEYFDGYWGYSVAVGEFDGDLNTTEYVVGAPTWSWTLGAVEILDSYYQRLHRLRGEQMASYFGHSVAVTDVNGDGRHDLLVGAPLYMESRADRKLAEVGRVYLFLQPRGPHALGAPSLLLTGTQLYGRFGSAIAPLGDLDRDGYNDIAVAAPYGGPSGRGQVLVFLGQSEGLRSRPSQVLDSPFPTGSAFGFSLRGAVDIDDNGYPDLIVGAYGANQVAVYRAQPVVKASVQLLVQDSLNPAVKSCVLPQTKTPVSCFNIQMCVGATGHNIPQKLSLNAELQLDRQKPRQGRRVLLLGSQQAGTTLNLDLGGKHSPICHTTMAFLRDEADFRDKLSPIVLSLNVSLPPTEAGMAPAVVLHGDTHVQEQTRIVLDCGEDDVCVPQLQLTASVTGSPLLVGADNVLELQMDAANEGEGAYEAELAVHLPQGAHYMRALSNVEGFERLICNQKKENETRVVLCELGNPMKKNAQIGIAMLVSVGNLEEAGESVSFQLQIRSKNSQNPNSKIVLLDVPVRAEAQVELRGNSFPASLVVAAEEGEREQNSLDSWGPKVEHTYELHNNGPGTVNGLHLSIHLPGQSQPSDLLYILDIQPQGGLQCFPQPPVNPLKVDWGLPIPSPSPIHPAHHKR
T1 sequence (P08514 891-1039 limits assumed): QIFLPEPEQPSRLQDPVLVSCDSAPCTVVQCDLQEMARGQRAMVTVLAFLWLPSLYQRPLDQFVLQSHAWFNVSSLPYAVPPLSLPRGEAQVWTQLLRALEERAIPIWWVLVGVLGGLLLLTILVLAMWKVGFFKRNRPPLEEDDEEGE

As to `CN1CC(=O)N(C)[C@@H](CCCN=C(N)N)C(=O)NCC(=O)N[C@@H](CC(=O)O)C(=O)Nc2ccccc2SSc2ccccc2C1=O`, in assay [1] (Canis lupus familiaris, Plasma), the half-maximal inhibitory concentration (IC50) is 0.102 µM. Moreover, the Ki in assay [2] was 0.0245 µM.
`CC(=O)N[C@H]1CSSC(C)(C)[C@@H](C(N)=O)NC(=O)[C@H](CC(=O)O)NC(=O)CNC(=O)[C@H](CCCN=C(N)N)N(C)C1=O` gave an IC50 in assay [1] (Canis lupus familiaris, Plasma) of 0.36 µM. This molecule showed a Ki in assay [3] of 0.102 µM.
Consider `CC(=O)N[C@@H]1CSSC(C)(C)[C@H](C(N)=O)NC(=O)[C@@H](CC(=O)O)NC(=O)CNC(=O)[C@H](CCCN=C(N)N)N(C)C1=O`, for which, in assay [1] (Canis lupus familiaris, Plasma), the IC50 was 1.79 µM. In assay [2], this molecule showed a Ki of 0.082 µM.
In assay [1] (Canis lupus familiaris, Plasma), `CC(=O)N[C@H]1CSSC(C)(C)[C@@H](C(=O)O)NC(=O)[C@H](CC(=O)O)NC(=O)CNC(=O)[C@H](CCCN=C(N)N)N(C)C1=O` (Ac-C[NMeR]GD[Pen]-OH; disulfide 1-5) had an IC50 of 0.08 µM. Besides, the Ki in assay [2] amounted to 0.0085 µM.
For `CC(=O)N[C@H]1CSS[C@H](c2ccccc2)[C@@H](C(N)=O)NC(=O)[C@H](CC(=O)O)NC(=O)CNC(=O)[C@H](CCCN=C(N)N)N(C)C1=O` (Ac-C[NMeR]GD[X1]-NH2; disulfide 1-5), in that order: 0.098 µM and 0.125 µM.
In the case of `CN1C(=O)[C@@H](NC(=O)c2ccccc2)CSSC(C)(C)[C@@H](C(N)=O)NC(=O)[C@H](CC(=O)O)NC(=O)CNC(=O)[C@@H]1CCCN=C(N)N` (Bz-C[NMeR]GD[Pen]-NH2; disulfide 1-5), in assay [1] (Canis lupus familiaris, Plasma), the 50% inhibitory concentration (IC50) stood at 0.2 µM. Also, the Ki in assay [2] came to 0.0137 µM.
The like results for `CN1C(=O)[C@@H](N)CSSC(C)(C)[C@@H](C(N)=O)NC(=O)[C@H](CC(=O)O)NC(=O)CNC(=O)[C@@H]1CCCN=C(N)N` (H-C[NMeR]GD[Pen]-NH2; disulfide 1-5) were, in that order, 0.2 µM and 0.0093 µM.
For `CN1C(=O)[C@@H](N)CSSC(C)(C)[C@@H](C(=O)O)NC(=O)[C@H](CC(=O)O)NC(=O)CNC(=O)[C@@H]1CCCN=C(N)N` (H-C[NMeR]GD[Pen]-OH; disulfide 1-5), in assay [1] (Canis lupus familiaris, Plasma), inhibition was half-maximal at 0.12 µM (IC50). In assay [2], this molecule registered a Ki of 0.0048 µM.
The like results for `CN1C(=O)[C@@H](NCC(=O)c2ccccc2)CSSC(C)(C)[C@@H](C(N)=O)NC(=O)[C@H](CC(=O)O)NC(=O)CNC(=O)[C@@H]1CCCN=C(N)N` (H-[X2][NMeR]GD[Pen]-NH2; disulfide 1-5) were, in that order, 0.28 µM and 0.035 µM.
Molecule `CCCCC(=O)N[C@H]1CSSC(C)(C)[C@@H](C(N)=O)NC(=O)[C@H](CC(=O)O)NC(=O)CNC(=O)[C@H](CCCN=C(N)N)N(C)C1=O` (Pentanoyl-C[NMeR]GD[Pen]-NH2; disulfide 1-5) came in with an IC50 in assay [1] (Canis lupus familiaris, Plasma) of 0.25 µM. The molecule further registered a Ki in assay [2] of 0.026 µM.
In the case of `CC(S)C(=O)N[C@H]1CSSC(C)(C)[C@@H](C(N)=O)NC(=O)[C@H](CC(=O)O)NC(=O)CNC(=O)[C@H](CCCN=C(N)N)N(C)C1=O` (stereo not given in full) (X3-C[NMeR]GD[Pen]-NH2; disulfide 1-5), the midpoint of inhibition in assay [1] (Canis lupus familiaris, Plasma), the IC50, lay at 0.34 µM. For the same molecule, in assay [2], the Ki stood at 0.0243 µM.
Molecule `CC(=O)N[C@H]1CSSC(C)(C)[C@@H](C(N)=O)NC(=O)[C@H](CC(=O)O)NC(=O)CNC(=O)[C@H](CCCN=C(N)N)N(C)C(=O)CNC1=O` (single isomer, unassigned) yielded a concentration for half-maximal inhibition (IC50) in assay [1] (Canis lupus familiaris, Plasma) of 0.36 µM. In assay [2], the Ki was found to be 0.135 µM.
For `CC(=O)N[C@@H]1C(=O)N(C)[C@@H](CCCN=C(N)N)C(=O)NCC(=O)N[C@@H](CC(=O)O)C(=O)N[C@H](C(N)=O)C(C)(C)SSC1(C)C` (single isomer, unassigned), 0.37 µM corresponded to half-maximal inhibition in assay [1] (Canis lupus familiaris, Plasma) (IC50). This molecule also gave a Ki in assay [2] of 0.0025 µM.
For `CC(=O)N[C@H]1CSSC(C)(C)[C@@H](C(N)=O)NC(=O)[C@H](CC(=O)O)NC(=O)CNC(=O)[C@H](CCCN=C(N)N)N(C)C(=O)CN(Cc2ccccc2)C1=O` (single isomer, unassigned), half-maximal inhibition in assay [1] (Canis lupus familiaris, Plasma) (IC50) required 0.29 µM. The molecule also had a Ki in assay [2] of 0.43 µM.
For `N=C(N)NCCC[C@@H]1NC(=O)c2ccccc2SSc2ccccc2NC(=O)[C@H](CC(=O)O)NC(=O)CNC1=O` (single isomer, unassigned), the IC50 in assay [1] (Canis lupus familiaris, Plasma) came out at 0.29 µM. The same molecule registered a Ki in assay [2] of 0.027 µM.
In assay [1] (Canis lupus familiaris, Plasma), `CC(=O)N[C@H]1CSSC(C)(C)[C@@H](C(N)=O)NC(=O)[C@H](CC(=O)O)NC(=O)CN(C)C(=O)[C@H](CCCN=C(N)N)NC1=O` (single isomer, unassigned) had an IC50 of 73.4 µM. The Ki in assay [2] was found to be 1.25 µM.
In turn, `CC(=O)N[C@@H]1C(=O)N[C@@H](CCCN=C(N)N)C(=O)NCC(=O)N[C@@H](CC(=O)O)C(=O)N[C@H](C(N)=O)CSSC1(C)C` (single isomer, unassigned) yielded an IC50 in assay [1] (Canis lupus familiaris, Plasma) of 7.97 µM. The molecule also displayed a Ki in assay [2] of 0.188 µM.
Molecule `CC(=O)N[C@H]1CSSC(C)(C)[C@@H](C(N)=O)NC(=O)[C@H](CC(=O)O)NC(=O)CNC(=O)[C@H](CCCN=C(N)N)N(C)C(=O)CN(C)C1=O` (single isomer, unassigned) returned an IC50 in assay [1] (Canis lupus familiaris, Plasma) of 0.15 µM. For the same molecule, the affinity in assay [2] corresponds to a Ki of 0.02 µM.
The like results for `CC(=O)N[C@H]1CSSC(C)(C)[C@@H](C(N)=O)NC(=O)[C@H](CC(=O)O)NC(=O)CN(C)C(=O)[C@H](CCCN=C(N)N)N(C)C1=O` (single isomer, unassigned) were, in that order, 39.5 µM and 15.1 µM.
For the molecule `CC(=O)N[C@@H]1CSSC(C)(C)[C@H](C(N)=O)NC(=O)C(CC(=O)O)NC(=O)CNC(=O)C(CCCN=C(N)N)NC1=O` (single isomer, unassigned; 31), in assay [1], the IC50 came to 20.3 µM. The affinity in assay [2], expressed as Ki, was 3 µM.
